Assay results taken from the RNAGym collection of RNA variant scans (doi:10.1126/science.aae0568).
This sample holds only a part of the variants without activity.

B1: tRNA (parent)
chain: GUUCCGUUGGCGUAAUGGUAACGCGUCUCCCUCCUAAGGAGAAGACUGCGGGUUCGAGUCCCGUACGGAACG

Variants of: B1
Assay: yeast fitness relative to wild type (ratio to wild type); higher = fitter; tRNA-Arg(CCU), competitive growth, 37 C, YPD
In short: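 Start and end populations of a pooled competition were compared by 100-nucleotide paired-end sequencing of gene amplicons. The Saccharomyces cerevisiae strains carried tRNA-Arg(CCU) gene variants at the native genomic locus, synthesised with a 3% per-site mutation rate at 69 sites, and competed in YPD at 37°C for 24 hours in six parallel replicates. Darwinian fitness relative to wild type was based on the change in genotype frequencies. Genotypes required ≥ 100 starting reads, and estimates < 0.5 were set to 0.5.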

Variant | yeast fitness
GUUAAGUUGGCGUAAUGGUAACGCGUCUCCCUCCCAAGGAGAAAACUCCGGGUUGGAGUCCCGUACGGUACG | ≤ 0.5
GUUACGUUGGCGUAAUGGUAACGCGUCUCCCUCCUAAGGAGAAGACUGCGGGUUCGCGUCGCGUACGGAACG | ≤ 0.5
GUUAGGUUGGCGUAAUGGUGACGCGUCUCCCUCCUAAGGAGAAGACUGCGGGUUCGUGUCCCGUACGUAACG | ≤ 0.5
GUUACGUUGGCGUAAUGGUAACGCGUCUCCCUCCUAAGGAGAAGUCUGCGAGUUCGAGUCCCGUACGGAACG | ≤ 0.5
GUUACGUUGGCGUAAUGGUAACGCGUCUCCCUCCUAAGGUGAAGACUGCGGCUUCGAGUGCCGUACGGAACG | 0.552
GUUAAGUUGGCGUAAUGGUAACACGUCUCCCUCCUAAGGAGAAGACUGCGGGUUCGAGUCCCGUACGGAACG | ≤ 0.5
GUUACGUUGGCGUAAUGGUAACGCGUCUCCCUCCUAAGGAGAAGACUGCGGGUUCGAGUCCCGUUAGGAACG | ≤ 0.5
GUUACGUUGGCGUAAUGGUAACGCGUCUCCCUCCUAAGGAGAAGACUGCGGGUUCGGGUCCCGUACGGAUCG | 0.587
GUUACGUUGGCGUAAUGGUAACGCGUCUCCCUCCUAAGGAGAAGACUGCGGGUUCGGGUCCCGUACGGACCG | 0.617
GUUACGUUGGCGUAAUGGUAACGCGUCUCCCUCCUAGGGAGAAGCCUGCGGGUUCGAGUCCCGUAGGGAACG | ≤ 0.5
GUUACGUUGGCGUAAUGGUAACGCGUCUCCCUCCUAAGGGGAAGACUGCGGGUUCGAGUCCCGUACGGAACG | 0.828
GUUACGUUGGCGUAAUGGUAACGCGUCUCCCUCCUAAGGAGAAGACUGCGGGUUCGGGUCCCGUACGGAACG | 0.841
GUUACGUUGGCGUAAUGGUAACGCGUCUCCCUCCUAAGGAGAAGACUGCGGGUUCGCGUCCCGUACGGAACG | 0.57
GUUACGUUGGCGUAAUGGUAACGCGUCUCCCUCCUAAGGAGAAGGCUGCGGGUUCGAGUCCCGUACGGAACG | 0.808
GUUACGUUGGCGUAAUGGUAACGCGUCUCCCUCCUAAGGAGAAGUCUGCGGGUUCGAGUCCCGUACGGAACG | 0.818
GUUACGUUGGCGUAAUGGUAACGCGUCUCCCUCCUAAGGAGACGACUGCGGGUUCGAGUCCCGUACGGAACG | 0.89
GUUACGUUGGCGUAAUGGUAACGCGUCUCCCUCCUAAGGAGAGGACUGCGGGUUCGAGUCCCGUACGGAACG | 0.785
GUUAAGUUGGCGUAAUGGUAACGCGUCUGCCUCCUAACGAGAAGACUGCGGGUUCGAGUCCCGUUCGGAACG | ≤ 0.5
GUUAGGUUGGCGUAAUGGUCACGCGUCUCCCUCCUAAGGUGAAGACUGCGGGUUCGAGUCGCGUACGGAACG | ≤ 0.5
GUUACGUUGGCGUAAUGGUAUCGCGUCUCCCUCCUAAGGAGAAGACGGCGGGUUCGAGUCCCGUACGGAACG | 0.535
GUUACGUUGGCGUAAUGGUAUCGCGUAUCCCUCCUAAGGACAAGACUGCGGGUUCGAGUCCCGUACGGAGCG | ≤ 0.5
GUUAAGUUGGCGUAAUGGUAACGCGUCUCCCUCAUAAGGAGAGGACUGCGGGUUCGAGUCCCGUACGGAACG | ≤ 0.5
GUUACGUUGGCGUAAUGGUAACGCGUCUCCCUCCUAAGGAGAAGACUGCGGGUUCGGGUCCGGUAGGGAACG | ≤ 0.5
GUUACGUUGGCGUAAUGGUAACGCGUCUCCCUCCUAAGGAGCAGACUGCGGGUUCGAGUCCCGUACGGAACG | 0.794
GUUACGUUGGCGUAAUGGUAACGCGUCUCCCUCCUAAGGAGGAGACUGCGGGUUCGAGUCCCGUACGGAACG | 0.991

Variant | yeast fitness
GUUACGUUGGCGUAAUGGUAUCGCGUCUCCCUCCUAAGGAGAAGAAUGCGGGUUCGAGUCCCGUACGGAACG | 0.58
GUUACGUUGGCGUAAUGGUAACGCGUCUCCCUCCUAAGGAGAUGACGGCGGGUUCGAGUCCCGUACGGAACG | ≤ 0.5
GUUAAGUUGGCGUAAUGGUUACGCGUCUCCCUCCUAAGGAGAAGAUUACGGGUUCGAGUCCCGUACGGAACG | ≤ 0.5
GUUACGUUGGCGUAAUGGUAACGCGUCUCCCUCCUACGGAGCAGACUGCGGGUUCGAGUCCCGUACGGAACG | 0.506
GUUACGUUGGCGUAAUGGUAACGCGUCUCCCUCCUAAGGAGAAGACUGCGGGUUCGAGUCCCGUUCGGUACG | 0.774
GUUACGUUGGCGUAAUGGUAGCGCGUCUCCCUCCUAAGGAGAAGACUGCGGGUUCGAGUCCCGUACGGAACG | 0.974
GUUACGUUGGCGUAAUGGUACUGCGUCUCCCUCCCAAGGAGAAGACUGCCGGUUCGAGUCCCGUACGGAUCG | 0.563
GUUAGGUUGGCGUAGUGGUAACCCGUCUCUCUCCUAAGGAGAAGACUGCGGGUUCGAGUCCCGUACGGAACG | ≤ 0.5
GUUAGGUUGGCGUAAUGGUAACGCGUCUCCCUCCUAAGGAGGAGACUGCGGGUUCGAGUCCCGUACGGAACG | ≤ 0.5
GUUACGUUGGCGUAAUGGUAACGCGUCUCCCUCCUAAGGUGGAGACUGCGGGUUGGAGUCCCGUACGGAACG | ≤ 0.5
GUUAGGUUGGCGUAAUGGUAACGCGUCUCCCUCCUAGGGAGAAGAGUGCGGGUUCGAGUCCCGUACGGAACG | ≤ 0.5
GUUACGUUGGCGUAAUGGUAACGCGUCUCCCUCCUGAGGGGAAGACUGCGGGUUCGAGUCCCGUAUGGAACG | 0.624
GUUAAGUUGGCGUAAUGGUAACGCGUCUCCCUCCUAAGGAGAGGACUGCGGGUUCGAGUCCCGUACGGAACG | 0.529
GUUACGUUGGCGUAAUGGUAGCGCGUCUCCCUCCUAAGGAGAAGACUGCGGGUUCGAGUCCCGUACGAAACG | 0.7
GUUACGUUGGCGUAAUGGUAACGCGUCUCCCUCCUUAGGAGAAGACUGCAGGUUCGAGUCUCGUACGGAACG | ≤ 0.5
GUUACGUUGGCGUAAUGGUAACGCGUCUCCCUCCUAAGGAGACGACUGCGGGUUCGAAUCCCGUACGGAACG | 0.588
GUUAAGUUGGCGUAAUGGUAAAGCGUCGCCCUGCUAAGGAGAAGACUGCGGGUUCGGGUCCCGUACCGAACG | ≤ 0.5
GUUACGUUGGCGUAAUGGUAACGCGUCUCCCUCCUACGGAGAAGACUGCGGGUUCAAGUCCCGUACGUAACG | 0.699
GUUACGUUGGCGUAAUGGUAACGCGUCUCCCUCCUAAGGAGAUGACUGCGGGUUCGAGUACCGUACGGAACG | ≤ 0.5
GUUACGUUGGCGUAAUGGUAACGCGUCUCCCUCCUAAGGAGCAGACUGCGGGUUCGAGUCCCGUAGGCAACG | ≤ 0.5
GUUACGUUGGCGUAAUGGUAACGCGUCUCCCUCCUGAGGAGAAGAGUGCGGGUUCGCGUCCCGUACGGAACG | ≤ 0.5
GUUACGUUGGCGUAAUGGUAACGCGUCUCCCUCCUAAGGAGGAGACUGCGGGUUCGAGUCCCGAACGGAACG | ≤ 0.5
GUUACGUUGGCGUAAUGGUAACGCGUCUCCCUCCUAAGGAGAAGACUGCGGGUUCGAGUCCCGUACGGUACG | 0.952
GUUACGUUGGCGUAAUGGUAACGCGUCUCCCUCCUAAGGAGAAGACUGCGGGUUCGAGUCCCGUACGGCACG | 0.863
GUUACGUUGGCGUAAUGGUAACGCGUCUCCCUCCUAAGGAGAAGACUGCGGGUUCGAGUCCCGUACGGGACG | 0.904

Variant | yeast fitness
GUUACGUUGGCGUAAUGGUAACGCGUCUCCCUCCUACGGAGAAGACUGCGGGUUCGAGUCCCGUACGGAUCG | ≤ 0.5
GUUACGUUGGCGUAAUGGUAACGCGUCUCCCUCCUAUGGAGAAGACUGCGAGUUCGAGUCCCGUACGGAACG | ≤ 0.5
GUUACGUUGGCGUAAUGGUAGCGCGUCUCCCUCCUAAGGAGAAGACUGCGGGUUCGAGUCCCGUUCGGAACG | 0.668
GUUAGGUUGGCGUAAUGGUCACGCGUCUCCCUCCUAAGGUGAAGACUGCGGGUUCGAGUCCCGUACGGAACG | 0.5
GUUAAGUUGGCGUAAUGGUAACGCGUCUCAUUACUAAGGUGAAGACUGCGGGUUCGAGUGCCGUACGGAACG | ≤ 0.5
GUUACGUUGGCGUAAUGGUAACGCGUCUCCCUCCUAUGGAGAGGACUGCGGGUUCGACUGCCGUACGGAACG | 0.654
GUUACGUUGGCGUAAUGGUAGCGCGUCUCCCUCCUAAGGAGAAGUCUGCGGGUUCGAGUCCCGUACGGUACG | 0.655
GUUACGUUGGCGUAAUGGUAUCGCGUAUCCCUCCUAAGGACAAGACUGCGGGUUCGAGUCCCGUACGGAACG | ≤ 0.5
GUUACGUUGGCGUAAUGGUAACGCGUCUCCCUCCUAGGGAGAAGACUGCGGGUUCGAGUCCCCUACGGAACG | 0.552
GUUACGUUGGCGUAAUGGUAACGCGUCUCCCUCCUAAGGAGUAGACUGCGGGUUGGAGUCCCGUACGGAACG | ≤ 0.5
GUUACGUUGGCGUAAUGGUAACGCGUCUCCCUCCUCAGGAGGAGACUGCGGGUUCGAGUCCCGUACGGAACG | ≤ 0.5
GUUACGUUGGCGUAAUGGUAACGCGUCUCCCUCCUAAGGAGAAGACUGCGGGUUCGAGUCCCGUCCUGAACG | ≤ 0.5
GUUACGUUGGCGUAAUGGUAACGCGUCUCCCUCCUAAGGUGAAGACUGCGGCUUCGAGUGCCGUACGGCACG | 0.55
GUUACGUUGGCGUAAUGGUAACGCGUCUCCCUCCUAAGGAGAAGACUGCGGGUUCGAGUCCCGUCCGGAACG | 0.658
GUUACGUUGGCGUAAUGGUAACGCGUCUCCCUCCUAAGGAGGAGCCUGCGGGUUCGAGUCCCGUACGGAACG | ≤ 0.5
GUUACGUUGGCGUAAUGGUAACGCGUCUCCCUCCUAAGGAGAAGUCAGCGGGUUCGAGUCCCGUACGGAACG | ≤ 0.5
GUUACGUUGGCGUAAUGGUAACGCGUCUCCCUCCUAAGGUGAGGACUGCGGGUUCGAGUCCCGUUCGGAACG | ≤ 0.5
GUUACGUUGGCGUAAUGGUAACGCGUCUCCCUCCUGAGGAGAAGACUGCGCGUUCGAGUCCCGUUCGGAACG | ≤ 0.5
GUUAGGUUGGCGUAAUGGUAACGCGUCUCCCUCCUAAGGAGAAGACUGCGGGUUCGAGUCCCGUACGGAACG | 0.571
GUUACGUUGGCGUAAUGGUAACGCGUCUCCCUCCUAAGGAGAAGACUGCGGGUUCGCGUCCCGUAUGGAACG | ≤ 0.5
GUUACGUUGGCGUAAUGGUAACGCGUCUCCCUCCUUCGGAGAAGACCGCGGGUUCGAGUCCCGUACGGAUCG | 0.55
GUUACGUUGGCGUAAUGGUAACGCGUCUCCCUCCUAGGGAGAAGACUGCGGGUUCGAGUCCCGUACGGAACG | 0.754
GUUACGUUGGCGUAAUGGUAACGCGUCUCCCUCCUAUGGAGAAGACUGCGGGUUCGAGUCCCGUACGGAACG | 0.795
GUUAAGUUGGCGUAAUGGUAACGCGUCUCCCUCCUAAGGAGAAGACUGCGGGUUCGAGUACCGUACGGAACG | 0.671
GUUACGUUGGCGUAAUGGUAUCGCGUCUCCCUCCUAAGGAGAGGACUGCGGGUUCGAGUCCAGUACGGAACG | ≤ 0.5
